Results from ChEMBL document CHEMBL1141140, “Antifungal agents. 11. N-substituted derivatives of 1-[(aryl)(4-aryl-1H-pyrrol-3-yl)methyl]-1H-imidazole: synthesis, anti-Candida activity, and QSAR studies” (2005).
Converted amounts (≈) assume the structure as drawn.

What was measured:
Candida albicans [1] = assay: In vitro concentration causing 90% inhibition of Candida albicans with percentage of resistant strains %R = 0 (MIC > 64 ug/mL) at a range of 0.062-2 ug/mL; format: functional
Candida albicans [2] = assay: Ratio of the in vitro minimal inhibitory to that of bifonazole against Candida albicans (MIC(compound)/MIC(bifonazole)); format: functional
Summary of the method: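 Broth microdilution per NCCLS M27-A2 against 12 Candida albicans strains (AIDS oropharyngeal, HIV vulvovaginitis isolates, ATCC 24433 and 20891, lab strains 3153 and CA2). Inoculum ~10^4 cells/mL in RPMI 1640, pH 7.0; DMSO stocks 6.4 mg/mL, twofold dilutions 0.016–64 μg/mL; read at 24 h, 28 °C, no visible growth. Mean MIC over strains converted to μmol/mL, divided by bifonazole MIC.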

Candida albicans [3] = assay: In vitro minimal inhibitory concentration against Candida albicans with percentage of resistant strains %R = 0 (MIC > 64 ug/mL) at a range of 0.062-2 ug/mL; format: functional
Candida albicans [4] = assay: In vitro concentration causing 50% inhibition of Candida albicans with percentage of resistant strains %R = 0 (MIC > 64 ug/mL) at a range of 0.062-2 ug/mL; format: functional
Candida albicans [5] = assay: In vitro minimal inhibitory concentration against Candida albicans with percentage of resistant strains %R = 45.45 (MIC > 64 ug/mL) at a range of 0.125-0.5 ug/mL; format: functional
Candida albicans [6] = assay: In vitro concentration causing 90% inhibition of Candida albicans with percentage of resistant strains %R = 45.45 (MIC > 64 ug/mL) at a range of 0.125-0.5 ug/mL; format: functional
Candida albicans [7] = assay: In vitro concentration causing 50% inhibition of Candida albicans with percentage of resistant strains %R = 45.45 (MIC > 64 ug/mL) at a range of 0.125-0.5 ug/mL; format: functional
Candida albicans [8] = assay: In vitro concentration causing 90% inhibition of Candida albicans with percentage of resistant strains %R = 50 (MIC > 64 ug/mL) at a range of 0.125-2 ug/mL; format: functional
Candida albicans [9] = assay: In vitro minimal inhibitory concentration against Candida albicans with percentage of resistant strains %R = 50 (MIC > 64 ug/mL) at a range of 0.125-2 ug/mL; format: functional
Candida albicans [10] = assay: In vitro concentration causing 50% inhibition of Candida albicans with percentage of resistant strains %R = 50 (MIC > 64 ug/mL) at a range of 0.125-2 ug/mL; format: functional
Candida albicans [11] = assay: In vitro concentration causing 50% inhibition of Candida albicans with percentage of resistant strains %R = 66 (MIC > 64 ug/mL) at a range of 0.25-2 ug/mL; format: functional
Candida albicans [12] = assay: In vitro concentration causing 90% inhibition of Candida albicans with percentage of resistant strains %R = 66 (MIC > 64 ug/mL) at a range of 0.25-2 ug/mL; format: functional
Candida albicans [13] = assay: In vitro minimal inhibitory concentration against Candida albicans with percentage of resistant strains %R = 66 (MIC > 64 ug/mL) at a range of 0.25-2 ug/mL; format: functional
Candida albicans [14] = assay: In vitro concentration causing 90% inhibition of Candida albicans with percentage of resistant strains %R = 50 (MIC > 64 ug/mL) at a range of 2-4 ug/mL; format: functional
Candida albicans [15] = assay: In vitro concentration causing 50% inhibition of Candida albicans with percentage of resistant strains %R = 50 (MIC > 64 ug/mL) at a range of 2-4 ug/mL; format: functional
Candida albicans [16] = assay: In vitro minimal inhibitory concentration against Candida albicans with percentage of resistant strains %R = 50 (MIC > 64 ug/mL) at a range of 2-4 ug/mL; format: functional
Candida albicans [17] = assay: In vitro concentration causing 50% inhibition of Candida albicans with percentage of resistant strains %R = 16 (MIC > 64 ug/mL) at a range of 2-32 ug/mL; format: functional
Candida albicans [18] = assay: In vitro minimal inhibitory concentration against Candida albicans with percentage of resistant strains %R = 16 (MIC > 64 ug/mL) at a range of 2-32 ug/mL; format: functional
Candida albicans [19] = assay: In vitro concentration causing 90% inhibition of Candida albicans with percentage of resistant strains %R = 16 (MIC > 64 ug/mL) at a range of 2-32 ug/mL; format: functional
Candida albicans [20] = assay: microbe, parasite or virus in culture
Candida albicans [21] = assay: In vitro concentration causing 50% inhibition of Candida albicans with percentage of resistant strains %R = 33.33 (MIC > 64 ug/mL) at a range of 0.062-2 ug/mL; format: functional
Candida albicans [22] = assay: In vitro concentration causing 90% inhibition of Candida albicans with percentage of resistant strains %R = 33.33 (MIC > 64 ug/mL) at a range of 0.062-2 ug/mL; format: functional
Candida albicans [23] = assay: In vitro concentration causing 90% inhibition of Candida albicans with percentage of resistant strains %R = 33.33 (MIC > 64 ug/mL) at a range of 0.25-2 ug/mL; format: functional
Candida albicans [24] = assay: In vitro minimal inhibitory concentration against Candida albicans with percentage of resistant strains %R = 33.33 (MIC > 64 ug/mL) at a range of 0.25-2 ug/mL; format: functional
Candida albicans [25] = assay: In vitro concentration causing 50% inhibition of Candida albicans with percentage of resistant strains %R = 33.33 (MIC > 64 ug/mL) at a range of 0.25-2 ug/mL; format: functional
Candida albicans [26] = assay: In vitro concentration causing 90% inhibition of Candida albicans with percentage of resistant strains %R = 50 (MIC > 64 ug/mL) at a range of 0.5-16 ug/mL; format: functional
Candida albicans [27] = assay: In vitro concentration causing 50% inhibition of Candida albicans with percentage of resistant strains %R = 50 (MIC > 64 ug/mL) at a range of 0.5-16 ug/mL; format: functional
Candida albicans [28] = assay: In vitro minimal inhibitory concentration against Candida albicans with percentage of resistant strains %R = 50 (MIC > 64 ug/mL) at a range of 0.5-16 ug/mL; format: functional

C=CCn1cc(-c2ccc(Cl)cc2Cl)c(C(c2ccc(Cl)cc2Cl)n2ccnc2)c1 (stereo unspecified)
MIC90 (Candida albicans [1]): 1 µg/mL (≈ 2.1 µM)
Ratio (Candida albicans [2]): 0.12
MIC (Candida albicans [3]): 0.65 µg/mL (≈ 1.36 µM)
MIC50 (Candida albicans [4]): 0.25 µg/mL (≈ 0.524 µM)

OC(Cn1cncn1)(Cn1cncn1)c1ccc(F)cc1F [FLUCONAZOLE]
MIC (Candida albicans [5]): 0.24 µg/mL (≈ 0.784 µM)
Ratio (Candida albicans [2]): 0.069
MIC90 (Candida albicans [6]): 0.5 µg/mL (≈ 1.63 µM)
MIC50 (Candida albicans [7]): 0.25 µg/mL (≈ 0.816 µM)

Cn1cc(-c2ccc(Cl)cc2)c(C(c2ccc(Cl)cc2Cl)n2ccnc2)c1 (stereo unspecified)
MIC90 (Candida albicans [8]): 2 µg/mL (≈ 4.8 µM)
Ratio (Candida albicans [2]): 0.28
MIC (Candida albicans [9]): 1.31 µg/mL (≈ 3.14 µM)
MIC50 (Candida albicans [10]): 1 µg/mL (≈ 2.4 µM)

CCCn1cc(-c2ccc(Cl)cc2)c(C(c2ccc(Cl)cc2Cl)n2ccnc2)c1 (stereo unspecified)
MIC50 (Candida albicans [11]): 1 µg/mL (≈ 2.25 µM)
Ratio (Candida albicans [2]): 1.7
MIC90 (Candida albicans [12]): 32 µg/mL (≈ 71.9 µM)
MIC (Candida albicans [13]): 8.56 µg/mL (≈ 19.2 µM)

COC(Cn1cc(-c2ccc(Cl)cc2)c(C(c2ccc(Cl)cc2Cl)n2ccnc2)c1)OC (stereo unspecified)
MIC90 (Candida albicans [14]): 4 µg/mL (≈ 8.15 µM)
MIC50 (Candida albicans [15]): 2 µg/mL (≈ 4.07 µM)
Ratio (Candida albicans [2]): 0.48
MIC (Candida albicans [16]): 2.66 µg/mL (≈ 5.42 µM)

Cn1cc(-c2ccc(Cl)cc2Cl)c(C(c2ccc(Cl)cc2Cl)n2ccnc2)c1 (stereo unspecified)
MIC50 (Candida albicans [17]): 8 µg/mL (≈ 17.7 µM)
Ratio (Candida albicans [2]): 2.9
MIC (Candida albicans [18]): 14.6 µg/mL (≈ 32.4 µM)
MIC90 (Candida albicans [19]): 32 µg/mL (≈ 70.9 µM)

Clc1ccc(COC(Cn2ccnc2)c2ccc(Cl)cc2Cl)c(Cl)c1 (stereo unspecified) [MICONAZOLE]
MIC (Candida albicans [20]): 0.65 µg/mL (≈ 1.56 µM)
Ratio (Candida albicans [2]): 0.14
MIC50 (Candida albicans [21]): 0.062 µg/mL (≈ 0.149 µM)
MIC90 (Candida albicans [22]): 1 µg/mL (≈ 2.4 µM)

Cc1ccc(C(c2cn(C)cc2-c2ccc(Cl)c(Cl)c2)n2ccnc2)cc1 (stereo unspecified)
MIC90 (Candida albicans [23]): 2 µg/mL (≈ 5.05 µM)
MIC (Candida albicans [24]): 0.87 µg/mL (≈ 2.2 µM)
Ratio (Candida albicans [2]): 0.19
MIC50 (Candida albicans [25]): 0.5 µg/mL (≈ 1.26 µM)

Cn1cc(-c2cccc3ccccc23)c(C(c2ccc(Cl)cc2Cl)n2ccnc2)c1 (stereo unspecified)
MIC90 (Candida albicans [26]): 16 µg/mL (≈ 37 µM)
MIC50 (Candida albicans [27]): 4 µg/mL (≈ 9.25 µM)
Ratio (Candida albicans [2]): 0.94
MIC (Candida albicans [28]): 4.58 µg/mL (≈ 10.6 µM)
